In brackets after ≈: the same amount, converted by molar mass. Read-outs that look alike come from different tables or passages of the source. Each block holds one molecule with its values, some of them ahead of it.
What was measured:
[1] = test system: S. aureus ATCC 29213; experiment: MIC, CLSI broth microdilution; type: cell-based, Staphylococcus aureus; conditions: for antibacterial activity relative to FA: S. aureus ATCC 29213, MIC; for MIC fold worse than FA: S. aureus ATCC 29213
Method in brief: (§1)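 Broth microdilution followed CLSI, in cation-adjusted Mueller-Hinton broth in round-bottom wells, run in biological triplicate. Reference strains came from ATCC.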

[2] = test system: S. aureus ATCC 29213; experiment: Resistance frequency, large inoculum method; type: cell-based, Staphylococcus aureus; conditions: 2, 4, 8, 16, 32X the MIC
[3] = test system: S. aureus; experiment: MIC shift in 50% human serum; type: cell-based, Staphylococcus aureus
Method in brief: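 The CLSI broth microdilution MIC in cation-adjusted Mueller-Hinton broth was repeated against S. aureus with 50% human serum (ultrafiltrate, 30K Dalton membrane-filtered, unspecified gender) in the medium. Testing was in biological triplicate.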

[4] = test system: human foreskin fibroblast-1 cells (HFF-1); experiment: Cell viability, Alamar Blue, 72 h; type: cell-based
Method in brief: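 HFF-1 fibroblasts were grown in DMEM with 15% fetal bovine serum, 100 μg/mL penicillin and 100 μg/mL streptomycin at 37 °C under 5% CO2. Cells were harvested, seeded and left to adhere. They were exposed to compounds in DMSO (1% final) for 72 h, and viability was then read by Alamar Blue. Raptinal (20 μM) served as the dead control.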

[5] = mouse, in vivo
[6] = test system: six clinical isolates of E. faecium (VRE); experiment: MIC against clinical isolates of E. faecium; type: cell-based, Enterococcus faecium; conditions: for activity against VRE clinical isolates: E. faecium clinical isolates with high levels of vancomycin resistance
[7] = test system: FA-resistant strains of S. aureus ATCC 29213; type: cell-based, Staphylococcus aureus
[8] = test system: strains of S. aureus ATCC 29213 resistant to FA-CP; experiment: MIC against FA-CP-resistant mutant strains; type: cell-based, Staphylococcus aureus
[9] = test system: 29 clinical isolates of S. aureus; experiment: MIC against multidrug-resistant clinical isolates of S. aureus; type: cell-based, Staphylococcus aureus; conditions: 29 multidrug-resistant clinical isolates
[10] = test system: S. aureus ATCC BAA-1721; experiment: MIC against S. aureus strain harboring the fusC gene; type: cell-based, Staphylococcus aureus; conditions: S. aureus ATCC BAA-1721, fusC gene
[11] = test system: E. faecium ATCC 19434; experiment: MIC against sensitive E. faecium; type: cell-based, Enterococcus faecium
Method in brief: as §1

[12] = test system: S. aureus (FA-32X-B); experiment: Neutropenic thigh infection burden study, FA-resistant strain; type: in vivo, CD-1 mice; conditions: 50 mg/kg IP at 1, 2, 3 h postinfection, 8 h postinfection
[13] = Mouse maximum tolerated dose / tolerability
[14] = test system: clinical isolates of S. aureus / staphylococci resistant to FA; conditions: cited from earlier work
[15] = test system: S. aureus strains in the United States; conditions: analysis conducted in 2011; cited from earlier work
[16] = human, in vivo; cited from earlier work

Compound: CC(=O)OC1CC2(C)C(CC(O)C3C4(C)CCC(O)C(C)C4CCC32C)C1=C(CCC=C1CCCCC1)C(=O)O (stereo not shown) [compound 26]
- MIC ([1]; S. aureus ATCC 29213, CLSI): 0.125 µg/mL (≈ 0.225 µM)
- antibacterial activity relative to FA [1]: equipotent activity to FA
- resistance frequency relative to FA [2]: only displayed an improvement at 32X the MIC
- shift in MIC in 50% human serum compared to FA [3]: very similar
- IC50 ([4]; HFF-1 cells, 72 h): > 50 µM

- MIC fold worse than FA [1]: 4–8 fold
Compound: CC(=O)OC1CC2(C)C(CC(O)C3C4(C)CCC(=O)C(C)C4CCC32C)C1=C(CCC=C(C)C)C(=O)O (stereo not shown) [compound 5]

Compound: CC(=O)O[C@H]1C[C@@]2(C)[C@@H](C[C@@H](O)[C@H]3[C@@]4(C)CC[C@@H](O)[C@@H](C)[C@@H]4CC[C@@]32C)/C1=C(\CCC=C(C)C)C(=O)O [sodium fusidate]
- tolerability in mice, single dose ([5]; ip, 50 mg/kg): well tolerated

Compound: CC(=O)O[C@H]1C[C@@]2(C)[C@@H](C[C@@H](O)[C@H]3[C@@]4(C)CC[C@@H](O)[C@@H](C)[C@@H]4CC[C@@]32C)/C1=C(\CCC=C1CCOCC1)C(=O)O [compound 27]
- MIC ([1]; S. aureus ATCC 29213, CLSI): 0.125 µg/mL (≈ 0.224 µM)
- antibacterial activity relative to FA [1]: equipotent activity to FA
- resistance frequency relative to FA [2]: worse resistance frequency relative to FA
- shift in MIC in 50% human serum compared to FA [3]: very similar
- IC50 ([4]; HFF-1 cells, 72 h): > 50 µM

Compound: CN[C@H](CC(C)C)C(=O)N[C@H]1C(=O)N[C@@H](CC(N)=O)C(=O)N[C@H]2C(=O)N[C@H]3C(=O)N[C@H](C(=O)N[C@H](C(=O)O)c4cc(O)cc(O)c4-c4cc3ccc4O)[C@H](O)c3ccc(c(Cl)c3)Oc3cc2cc(c3O[C@@H]2O[C@H](CO)[C@@H](O)[C@H](O)[C@H]2O[C@H]2C[C@](C)(N)[C@H](O)[C@H](C)O2)Oc2ccc(cc2Cl)[C@H]1O [vancomycin]
- MIC [6]: 512 µg/mL (≈ 353 µM)

- MIC fold worse than FA [1]: 4–8 fold
Compound: CC(=O)OC1CC2(C)C(CC(=O)C3C4(C)CCC(O)C(C)C4CCC32C)C1=C(CCC=C(C)C)C(=O)O (stereo not shown) [compound 10]

Compound: CC(=O)OC1CC2(C)C(CC(O)C3C4(C)CCC(O)C(C)C4CCC32C)C1C(CCCC(C)C)C(=O)O (stereo not shown) [compound 28]
- antibacterial activity relative to FA [1]: modest decreases in potency relative to FA

Compound: CC(=O)OC1CC2(C)C(CC(O)C3C4(C)CCC(O)C(C)C4CCC32C)C1=C(CCC=C1CCCC1)C(=O)O (stereo not shown) [FA-CP]
- MIC ([1]; S. aureus ATCC 29213, CLSI): 0.125 µg/mL (≈ 0.23 µM)
- antibacterial activity relative to FA [1]: equipotent activity to FA
- improvement in activity against FA-resistant strains relative to FA ([7]; 11 FA-resistant strains): 2–8 fold
- MIC ([7]; FA-resistant strain FA-4X-A, EF-G T385N): 2 µg/mL (≈ 3.68 µM)
- MIC ([7]; FA-resistant strain FA-4X-B, EF-G T385N): 2 µg/mL (≈ 3.68 µM)
- MIC ([7]; FA-resistant strain FA-8X-A, EF-G T385N): 2 µg/mL (≈ 3.68 µM)
- MIC ([7]; FA-resistant strain FA-8X-B, EF-G R464L): 8 µg/mL (≈ 14.7 µM)
- MIC ([7]; FA-resistant strain FA-16X-A, EF-G H457Y): 64 µg/mL (≈ 118 µM)
- MIC ([7]; FA-resistant strain FA-32X-A, EF-G F88L): 128 µg/mL (≈ 236 µM)
- MIC ([7]; FA-resistant strain FA-32X-B, EF-G P406L): 4 µg/mL (≈ 7.37 µM)
- MIC ([7]; FA-resistant strain FA-32X-C, EF-G H457L): 128 µg/mL (≈ 236 µM)
- MIC ([7]; FA-resistant strain FA-32X-D, EF-G T436I): 2 µg/mL (≈ 3.68 µM)
- MIC ([7]; FA-resistant strain FA-32X-E, EF-G H457N): 128 µg/mL (≈ 236 µM)
- MIC ([7]; FA-resistant strain FA-32X-F, EF-G D434N): 32 µg/mL (≈ 59 µM)
- fold increase in MIC from wild-type (WT) S. aureus ([8]; highest MIC of colonies generated from FA-CP): 512 fold
- highest MIC observed for colonies generated from FA-CP ([8]; resistance mutants generated at 32X the MIC): 64 µg/mL
- MIC for FA-CP ([8]; strain FA-CP-32X-1, EF-G H457Y): 32 µg/mL
- MIC for FA-CP ([8]; strain FA-CP-32X-2, EF-G H457Y): 64 µg/mL
- MIC for FA-CP ([8]; strain FA-CP-32X-3, EF-G H457Y): 64 µg/mL
- MIC for FA-CP ([8]; strain FA-CP-32X-4, EF-G H457Y): 32 µg/mL
- MIC for FA-CP ([8]; strain FA-CP-32X-5, EF-G H457Y): 64 µg/mL
- MIC for FA-CP ([8]; strain FA-CP-32X-6, EF-G H457Y): 64 µg/mL
- MIC for FA-CP ([8]; strain FA-CP-32X-7, EF-G H457Y): 64 µg/mL
- MIC for FA-CP ([8]; strain FA-CP-32X-8, EF-G H457Y): 64 µg/mL
- MIC for FA-CP ([8]; strain FA-CP-32X-9, EF-G H457Y): 32 µg/mL
- MIC for FA-CP ([8]; strain FA-CP-32X-10, EF-G D434N): 32 µg/mL
- MIC for FA-CP ([8]; strain FA-CP-32X-11, EF-G H457Y): 32 µg/mL
- MIC for FA-CP ([8]; strain FA-CP-32X-12, EF-G D434N): 32 µg/mL
- MIC for FA-CP ([8]; strain FA-CP-32X-13, EF-G H457Y): 64 µg/mL
- MIC for FA-CP ([8]; strain FA-CP-32X-14, EF-G H457Y): 32 µg/mL
- MIC for FA-CP ([8]; strain FA-CP-32X-15, EF-G H457Y): 64 µg/mL
- MIC for FA-CP ([8]; strain FA-CP-32X-16, EF-G F88L): 64 µg/mL
- MIC for FA-CP ([8]; strain FA-CP-32X-17, EF-G F88L): 64 µg/mL
- MIC for FA-CP ([8]; strain FA-CP-32X-18, EF-G H457Y): 64 µg/mL
- MIC for FA-CP ([8]; strain FA-CP-32X-19, EF-G H457Y): 32 µg/mL
- MIC for FA-CP ([8]; strain FA-CP-32X-20, EF-G H457Y): 32 µg/mL
- resistance frequency relative to FA [2]: modest improvement in resistance frequency at 2 and 32X the MIC
- shift in MIC in 50% human serum compared to FA [3]: very similar
- IC50 ([4]; HFF-1 cells, 72 h): > 50 µM
- activity against clinical isolates of S. aureus [9]: no cross-resistance with vancomycin and retained potent activity
- MIC [10]: 8 µg/mL (≈ 14.7 µM)
- MIC ([11]; sensitive strain E. faecium ATCC 19434): 2 µg/mL (≈ 3.68 µM)
- activity against VRE clinical isolates [6]: retained potent activity
- bacterial burden in thigh [12]: reductions in bacterial burden
- tolerability in mice, multiple doses ([13]; 50 mg/kg, intraperitoneal injection, once-a-day for 4 days): well tolerated
- tolerability in mice, single dose ([13]; single dose of 50 mg/kg, IP): well tolerated

Compound: CC(=O)O[C@H]1C[C@@]2(C)[C@@H](C[C@@H](O)[C@H]3[C@@]4(C)CC[C@@H](O)[C@@H](C)[C@@H]4CC[C@@]32C)/C1=C(\CCC=C(C)C)C(=O)O [FA, Fusidic acid, reference compound]
- MIC ([1]; Staphylococcus aureus, ATCC29213): 0.125 µg/mL (≈ 0.242 µM)
- IC50 ([4]; Homo sapiens, HFF-1, 72 h): > 50 µM
- activity against clinical isolates of S. aureus [9]: no cross-resistance with vancomycin and retained potent activity
- MIC ([11]; Enterococcus faecium, ATCC19434): 2 µg/mL (≈ 3.87 µM)
- activity against VRE clinical isolates [6]: retained potent activity
- bacterial burden in thigh [12]: no efficacy
- tolerability in mice, multiple doses [5]: well tolerated
- increase in MIC upon resistance ([14]; L461K mutation): > 2048 fold
- MIC ([14]; S. aureus clinical strains with EF-G L461K mutation): > 256 µg/mL
- MIC ([14]; five S. aureus clinical isolates with EF-G V90I, H457Q, L461K, A655V): > 256 µg/mL
- MIC range ([14]; staphylococcal clinical isolates that carry the fusC gene): 2 to 64 µg/mL
- MIC range ([14]; strains that possess the fusB gene): 4 to 1024 µg/mL
- S. aureus strains susceptible to FA [15]: 99.7%
- Cmax [16]: greater than 130 μg/mL
- half-life [16]: 10 to 14 h

Reference: PMC8713577 (ACS infectious diseases, 2021)
